In article PMC7497807 (Blood cancer discovery, 2020):
No end group written: not given here.

Molecular target: T1, MBP-ENL (Homo sapiens, UniProt Q03111)
T1 sequence (Q03111 1-559): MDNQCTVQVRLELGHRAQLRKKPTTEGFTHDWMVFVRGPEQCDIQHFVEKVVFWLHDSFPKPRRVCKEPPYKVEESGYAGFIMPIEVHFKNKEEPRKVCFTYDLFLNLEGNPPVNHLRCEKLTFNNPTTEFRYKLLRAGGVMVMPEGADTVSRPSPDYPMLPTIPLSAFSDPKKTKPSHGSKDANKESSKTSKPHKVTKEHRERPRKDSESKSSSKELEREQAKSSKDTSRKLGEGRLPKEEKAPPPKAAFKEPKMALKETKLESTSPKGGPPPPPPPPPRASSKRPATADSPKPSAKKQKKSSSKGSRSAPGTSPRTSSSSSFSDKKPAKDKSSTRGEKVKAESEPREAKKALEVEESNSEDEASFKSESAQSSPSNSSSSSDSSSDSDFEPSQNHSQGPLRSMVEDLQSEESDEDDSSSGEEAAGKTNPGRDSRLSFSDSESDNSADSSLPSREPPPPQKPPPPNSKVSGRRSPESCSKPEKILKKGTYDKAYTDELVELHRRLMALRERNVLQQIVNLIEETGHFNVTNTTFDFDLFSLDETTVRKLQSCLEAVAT
Assay: FA binding of fluorescein-labeled peptides to MBP-ENL
Conditions: fluorescence anisotropy, fluorescein-labeled peptide, MBP-ENL versus MBP-AF9
How it was run: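 Fluorescence anisotropy titrations of fluoresceinated peptides spanning the AF9-binding motif of each binding partner, run with MBP-ENL and, in parallel, MBP-AF9. A KD was obtained for each protein–peptide pair, and the fold change was taken as AF9 KD/ENL KD. Each measurement was run in three replicates, with error given as SEM.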

affinity for ENL compared with affinity for AF9 (in words): substantial enhancement in binding
Substance: FITC-CBX8: fluorescein-labeled CBX8 peptide (AQGGRPSLIARIPVARILGDPEEE; also: fluorescein-labeled, attachment not given here)
